Screens as filed in PubChem BioAssay.
A selection: hits, their analogues and other compounds. The true share with any hit is near 4.3%.
Dyrk1A ADPGlo – Dyrk1A (rat) kinase inhibition. actives 0.43% (n = 310,000). ADP-Glo luminescence, NFATc1 peptide. inhibition, % at 12.5 µM. Q63470; in the data active = inhibition above about 50%;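 also: plate controls were vehicle with enzyme for no effect and no enzyme for full effect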
CAL PDZ FP-1 – blocks peptide binding to the human CAL PDZ domain; actives 0.92% (n = 300,000); purified CAL PDZ, TMR-peptide fluorescence polarization, 1 h; inhibition, % at 24.9 µM; Q9HD26;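 active = mean inhibition of at least 30% with at least half of replicates also reaching 30%; inconclusive = no clear call, values can overlap the other calls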;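 also: 0% = DMSO neutral control and 100% = excess unlabeled competitor peptide PRC23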
ALR H2O2 inh – blocks human ALR sulfhydryl oxidase activity | actives 3.8% (n = 290,000) | purified ALR, DTT oxidation, H2O2 HRP-luminol luminescence | inhibition, % (test concentration not listed) | AID 485317 | P55789;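 active = mean replicate inhibition above about 79%, with every replicate also reaching it, limit read from the data; inconclusive = only one of the two criteria met; inactive = mean below limit and not every replicate reaching it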
Target sequence (P55789 whole entry, looked up): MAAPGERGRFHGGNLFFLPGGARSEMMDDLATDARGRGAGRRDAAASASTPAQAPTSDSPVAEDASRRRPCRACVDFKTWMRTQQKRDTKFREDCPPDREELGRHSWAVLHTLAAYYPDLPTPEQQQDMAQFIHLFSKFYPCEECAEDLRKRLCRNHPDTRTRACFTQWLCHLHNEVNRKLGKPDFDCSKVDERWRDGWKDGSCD
Rtt109 HAT inh – inhibitors of Candida albicans Rtt109/Vps75 histone acetyltransferase | actives 0.16% (n = 330,000) | AID 540336 | Q5AAJ8 | inhibition, % at 34.9 µM | purified Rtt109/Vps75, ThioGlo CoA-SH fluorescence, 4 h;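 active = inhibition of at least 50% in every replicate; inconclusive = best replicate reaches 50% inhibition but some replicates fall short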
Target sequence (Q5AAJ8 whole entry, looked up): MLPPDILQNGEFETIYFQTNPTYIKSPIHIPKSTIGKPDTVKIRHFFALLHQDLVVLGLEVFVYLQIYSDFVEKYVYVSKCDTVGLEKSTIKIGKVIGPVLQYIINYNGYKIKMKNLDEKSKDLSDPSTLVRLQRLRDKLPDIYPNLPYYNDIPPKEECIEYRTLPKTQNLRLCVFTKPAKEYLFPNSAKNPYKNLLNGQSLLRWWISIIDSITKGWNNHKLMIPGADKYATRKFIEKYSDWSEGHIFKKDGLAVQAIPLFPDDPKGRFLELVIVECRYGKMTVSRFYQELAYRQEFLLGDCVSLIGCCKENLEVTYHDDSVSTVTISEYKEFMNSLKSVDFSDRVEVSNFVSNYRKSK
CAL PDZ FP-2 – human CAL PDZ-peptide interaction inhibition | inhibition, % at 20 µM | actives 0.02% (n = 330,000) | Q9HD26 | purified CAL PDZ, TMR-peptide fluorescence polarization, 1 h;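 active = highest replicate inhibition of at least 40%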;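 also: plate controls were DMSO neutral control wells for no effect and unlabeled competitor peptide control wells for full effect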
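Test system: purified CerCALP PDZ construct; Compound dosing: one concentration, 20 µM compound; Also added: TMR-labelled reporter peptide T*-PRC34 bound in PDZ groove; Read-out: inhibition from polarization loss; Controls: unlabelled peptide and DMSO controls; Signal: FP readout, S and P plane fluorescence; Incubation: 1 h at RT.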
The depositor's hits bear a star; u = inconclusive; x = not tested or not shown.

SMILES	Dyrk1A ADPGlo	CAL PDZ FP-1	ALR H2O2 inh	Rtt109 HAT inh	CAL PDZ FP-2
Cc1cc(C)cc(-n2ncc3c2CCCC3NC(=O)C2CCC2)c1 (stereo not drawn)	-3	53*	2	3	-1
CCOc1ccc(N2C(=O)CC(NNc3nc4ccccc4s3)C2=O)cc1 (stereo not drawn)	x	-5	x	-2	-1
Cc1ccc2c(c1)N(CC(=O)Nc1ccccc1F)C(=O)CO2	-3	56*	x	-8	-1
COc1cc(OC)c(OC)cc1/C=N/NC(=O)CC1C(=O)NN=C1C (stereo not drawn)	0	36*	11	2	-4
CC(C)[C@@H](N)C(=O)N/N=C/c1ccc2nccnc2c1	x	1	-5	2	-1
Fc1ccc(C(c2nnnn2C2CCCC2)N2CCc3ccccc32)cc1 (stereo not drawn)	6	-1	91*	-3	1
O=C(NC1CCCC1)C(c1ccccn1)N(Cc1ccc(F)cc1)C(=O)c1csnn1 (stereo not drawn)	-2	51*	-11	-2	-1
CCOc1ccc(CNc2ccc3c(c2)ncn3C(C)(C)C)cc1	9	-2	68	-16	1
Cc1oc(-c2ccccc2F)nc1CS(=O)CC(=O)NC1CCCCC1 (stereo not drawn)	0	x	98*	2	-1
Cc1ccc(NC(=O)c2ccc(NS(=O)(=O)/C=C/c3ccccc3)cc2)nc1	8	14	6	10	-2
COc1ccccc1N1CCN(S(=O)(=O)c2ccc3c(c2)NC(=O)C(C)S3)CC1 (stereo not drawn)	5	114*	-4	9	-1
COC(=O)c1ccccc1NC(=O)c1nc(S(=O)(=O)Cc2ccccc2)ncc1Cl	0	-5	7	-18	-1
COC(=O)Nc1ccc2c(c1)Nc1ccccc1CC2	-5	-5	98*	0	0
O=C(CN(Cc1ccccc1)S(=O)(=O)c1ccc(F)cc1)NCc1ccccn1	-6	-2	-10	12	1
O=C(N/N=C/c1ccc(OCc2ccccc2)cc1)c1cc[n+](Cc2ccccc2)cc1	-2	-2	-21	3	-2
CCCCn1c(N)c(C(=S)NC(=O)CC(C)(C)C)c(=O)n(C)c1=O	-8	-1	40	7	-6
CCc1ccc(NC(=O)CSc2nnc(C)c(=O)n2N)cc1	-5	-3	99*	18	-2
N#C/C(=C\c1c(N2CCCCC2)nc2ccccn2c1=O)S(=O)(=O)c1ccccc1	-2	55*	0	5	-6
CN(CC(=O)Nc1cccc(F)c1)C(=O)C1CC(=O)N(Cc2ccco2)C1 (stereo not drawn)	5	-7	0	-1	-2
C=CCN(c1ccccc1)S(=O)(=O)c1ccc(Cl)c(C(=O)OCC(=O)N(C)C2CCS(=O)(=O)C2)c1 (stereo not drawn)	x	-3	0	-12	18
Cc1cnc(C(=O)OCC(=O)Nc2oc(-c3ccccc3)c(-c3ccccc3)c2C#N)cn1	-5	-1	97*	4	-3
O=C(CCN1c2ccccc2Sc2ccccc21)OCC(=O)N1CCN(C(=O)c2ccco2)CC1	19	1	91*	4	x
CC(C(=O)OCC(=O)c1ccc([N+](=O)[O-])cc1)N1C(=O)C2C3C=CC(C3)C2C1=O (stereo not drawn)	-1	-6	52	u	-1
Cc1ccc2nc(N(CCN3CCOCC3)C(=O)CCS(=O)(=O)c3ccccc3)sc2c1	2	-3	9	-6	-1
O=C(Cn1cc2c(n1)CCCCC2)NCc1ccccc1	3	x	x	1	1
SMILES	Dyrk1A ADPGlo	CAL PDZ FP-1	ALR H2O2 inh	Rtt109 HAT inh	CAL PDZ FP-2
COc1ccc(-c2nn(-c3ccccc3)cc2N)cc1	-3	4	-19	-8	1
COc1ccccc1S(=O)Cc1ccc(C(=O)NC2CCCC2)o1 (stereo not drawn)	3	x	94*	7	0
COc1cc(CNc2ccc(N3CCN(C(C)=O)CC3)cc2)ccc1OCc1ccccc1	x	-8	99*	1	0
CCC(=O)O[C@]1(C(=O)SCF)[C@H](C)C[C@H]2[C@@H]3C[C@H](F)C4=CC(=O)C=C[C@]4(C)[C@@]3(F)[C@@H](O)C[C@@]21C	x	x	-4	x	x
CC(C)c1ccc(/C=C/C(=O)NC(=S)NN2CCOCC2)cc1	-1	-7	80*	9	-1
CC1CCN(C(=O)c2cc(S(=O)(=O)N3CCOCC3)ccc2N2CCCC2)CC1	-2	x	-1	6	0
Cn1ncc(=S)[nH]c1=S	x	85*	x	-5	0
CCn1c(N)c(C(=O)NCCCOC)sc1=S	4	-2	99*	5	-1
COc1ccc2nc(NC(=O)CSC3=NCCS3)sc2c1	4	-2	98*	-6	-1
CC(C)Cn1ccc(=O)n(CC(C)C)c1=O	1	-6	-14	9	0
O=C(CCNC(=O)c1ccccc1Cl)NCCc1ccc(C(F)(F)F)cc1	-3	-3	-1	10	-4
N#C/C(=C(/O)CSc1ccccn1)c1nc2ccccc2s1	2	x	82*	-7	-1
Nc1ccc(C(=O)Nc2ccc3nc(-c4ccncc4)[nH]c3c2)cc1	0	x	-18	13	0
COc1cccc(/C=C2\SC(N3CCCC(C)C3)=NC2=O)c1OC (stereo not drawn)	9	-2	97*	-13	-2
COc1ccc(NC(=O)c2ccc(CNc3c(N4CCCC4)c(=O)c3=O)cc2)cc1Cl	8	6	x	-1	-2
CC(COc1ccccc1)OC(=O)Nc1ccccc1 (stereo not drawn)	0	61*	x	1	31
C=CCN(c1ccccc1OC)S(=O)(=O)c1cccc(C(=O)NC2=NCCS2)c1	x	-10	x	-14	-1
Cc1cccc(NC(=S)NNC(=O)c2nn(C)cc2Cl)c1	2	-8	89*	-2	0
O=C1C2C3C=CC(CC3)C2C(=O)N1/N=C/c1ccc(O)c(O)c1 (stereo not drawn)	-3	-3	x	-3	1
CCOC(=O)c1c(C)oc2c1c(C(c1ccccc1)N1CCOCC1)c(O)c1ccccc12 (stereo not drawn)	-2	x	-11	-2	0
COc1cc(-n2c(=O)c3ccccc3n(Cc3cc(=O)n4ccccc4n3)c2=O)cc(OC)c1OC	-1	10	2	10	-2
Cc1[nH]c2ccccc2c1/C=N/NC(=O)CNC(=O)Cc1ccccc1	6	2	32	-1	1
O=C(Nc1nnc(-c2ccccn2)o1)c1cccc(Cl)c1	x	-1	x	-4	-2
COc1ccc(/C=C/C(=O)c2cc3c(cc2N)OCO3)cc1	x	-7	48	0	1
Cc1cc(C)nc(-n2nc(C)c(Br)c2Nc2ccc(Br)cc2)n1	-5	0	-3	-4	0
CCc1cc2ccc(C)cc2nc1SCC(=O)NC1CCCC1	2	x	x	2	0
CC(C)c1cc(C(=O)N/N=C/c2ccco2)n[nH]1	2	3	83*	-6	-1
